Assay results taken from article PMC4431946 (Journal of the American Chemical Society, 2015).
Read-outs that look alike come from different tables or passages of the source.

Tests used:
[1] = molecular target: T1, rat nNOS (Rattus norvegicus, UniProt P29476); experiment: Irreversible inhibition kinetics; format: biochemical; details: for time-dependent inactivation of nNOS: result in words
[2] = molecular target: nNOS (Rattus norvegicus, UniProt P29476); experiment: LC/MS of amino acid metabolites after inactivation of nNOS by 1; format: biochemical; details: 56 µM of 1, 37 °C, 3 h
[3] = molecular target: T1, rat nNOS; details: result in words; reported earlier; cited from earlier work
[4] = molecular target: T1, rat nNOS; experiment: Hemoglobin NO generation assay; format: biochemical
[5] = molecular target: ferric nNOS (Rattus norvegicus, UniProt P29476); experiment: Spectral titration of ferric nNOS-H4B; format: binding
Summary of the method: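 Ferric full-length rat nNOS-H4B, 5 µM, in 50 mM HEPES pH 7.5 with 100 mM NaCl, titrated by 1–2 µL additions of test compound. Difference spectra recorded from 350–550 nm. Peak (~455 nm) minus trough (400 nm) absorbance plotted against ligand concentration.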

[6] = molecular target: ferrous nNOS (Rattus norvegicus, UniProt P29476); experiment: Spectral titration of dithionite-reduced; format: binding
Summary of the method: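 Full-length rat nNOS-H4B reduced with dithionite and desalted under anaerobic conditions in a glovebox. Degassed 50 mM HEPES pH 7.5 with 100 mM NaCl; compound stocks made in degassed buffer. Test compound added in 1–2 µL portions from 1, 5 and 20 mM stocks, totalling <2% of volume. Double-beam scans from 350–600 nm, repeated until stable. Peak (~455 nm) minus trough (410 nm) absorbance fitted with a quadratic function for apparent Ks.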

Sequence of ferrous nNOS (P29476 whole entry): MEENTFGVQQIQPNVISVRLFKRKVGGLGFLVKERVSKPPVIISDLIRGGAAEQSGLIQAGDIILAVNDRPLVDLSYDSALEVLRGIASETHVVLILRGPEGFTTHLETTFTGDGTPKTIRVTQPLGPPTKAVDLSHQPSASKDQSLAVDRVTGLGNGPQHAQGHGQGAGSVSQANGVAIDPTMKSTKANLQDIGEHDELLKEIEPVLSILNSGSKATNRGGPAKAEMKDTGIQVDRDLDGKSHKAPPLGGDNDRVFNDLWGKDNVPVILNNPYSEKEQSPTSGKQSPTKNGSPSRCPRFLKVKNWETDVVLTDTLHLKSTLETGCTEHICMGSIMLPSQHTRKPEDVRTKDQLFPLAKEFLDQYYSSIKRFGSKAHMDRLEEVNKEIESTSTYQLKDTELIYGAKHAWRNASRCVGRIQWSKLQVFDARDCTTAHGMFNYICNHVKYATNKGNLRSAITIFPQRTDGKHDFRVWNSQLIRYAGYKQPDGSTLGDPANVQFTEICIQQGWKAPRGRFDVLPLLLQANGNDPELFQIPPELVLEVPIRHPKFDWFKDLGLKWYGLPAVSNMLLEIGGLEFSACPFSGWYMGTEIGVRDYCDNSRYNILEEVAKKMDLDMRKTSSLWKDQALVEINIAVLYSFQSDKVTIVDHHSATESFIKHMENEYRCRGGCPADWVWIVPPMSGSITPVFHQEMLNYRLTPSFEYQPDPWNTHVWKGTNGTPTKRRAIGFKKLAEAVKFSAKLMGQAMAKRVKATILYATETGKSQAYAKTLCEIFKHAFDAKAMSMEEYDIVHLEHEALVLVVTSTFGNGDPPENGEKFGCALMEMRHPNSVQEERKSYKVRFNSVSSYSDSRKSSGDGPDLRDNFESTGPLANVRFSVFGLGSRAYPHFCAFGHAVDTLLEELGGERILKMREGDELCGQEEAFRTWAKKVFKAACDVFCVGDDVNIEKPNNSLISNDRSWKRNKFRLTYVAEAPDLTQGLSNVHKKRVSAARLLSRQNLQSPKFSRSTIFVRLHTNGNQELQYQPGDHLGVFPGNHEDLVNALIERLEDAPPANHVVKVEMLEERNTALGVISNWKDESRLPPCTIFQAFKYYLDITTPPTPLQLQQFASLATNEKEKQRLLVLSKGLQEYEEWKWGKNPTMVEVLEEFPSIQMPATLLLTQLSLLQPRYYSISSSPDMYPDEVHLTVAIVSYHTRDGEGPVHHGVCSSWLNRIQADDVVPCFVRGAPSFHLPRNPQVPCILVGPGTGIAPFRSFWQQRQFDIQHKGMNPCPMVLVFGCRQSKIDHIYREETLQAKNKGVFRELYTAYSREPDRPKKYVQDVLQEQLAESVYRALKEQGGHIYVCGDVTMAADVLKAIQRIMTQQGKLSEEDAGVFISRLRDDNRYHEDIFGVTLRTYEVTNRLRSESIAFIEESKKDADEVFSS
Sequence of ferric nNOS (P29476 whole entry): as above

SMILES | time-dependent inactivation of nNOS [1] | IC50 [4] | Ki [4] | also measured
CSCC(=N)NCCC[C@H](N)C(=O)O [compound 1, (S)-2-Amino-5-(2-(methylthio)acetimidamido)pentanoic acid] | inactivator of nNOS |  |  | amount of 2 produced from the inactivation of nNOS by 1 [2]: Approximately 0.53 µM; time-dependent inactivation of nNOS [3]: time-dependent irreversible inhibitor of nNOS
C[S+]([O-])CC(=N)NCCC[C@H](N)C(=O)O (stereo partly drawn) [compound 2, (2S)-2-Amino-5-(2-(methylsulfinyl)acetimidamido)pentanoic acid] | neither showed time-dependent inactivation | 461 ± 20 µM | 53 ± 2.4 µM | 
CS(=O)(=O)CC(=N)NCCC[C@H](N)C(=O)O [compound 3, (S)-2-Amino-5-(2-(methylsulfonyl)acetimidamido)pentanoic acid] | neither showed time-dependent inactivation | 507 ± 49 µM | 58.3 ± 5.6 µM | 
N=C(C=O)NCCC[C@H](N)C(=O)O [compound 4, (S)-2-Amino-5-(2-oxoacetimidamido)pentanoic acid] | neither was a time-dependent inhibitor | 199 ± 7.1 µM | 22.9 ± 0.82 µM | 
N=C(CO)NCCC[C@H](N)C(=O)O [compound 5, (S)-2-Amino-5-(2-hydroxyacetimidamido)pentanoic acid] | neither was a time-dependent inhibitor | 13 ± 0.67 µM | 1.5 ± 0.08 µM | 
N=C(CS)NCCC[C@H](N)C(=O)O [compound 6, (S)-2-Amino-5-(2-mercaptoacetimidamido)pentanoic acid] | time- and concentration-dependent inactivator | 3.64 ± 0.15 µM | 0.42 ± 0.017 µM | Ki [1]: 2.9 ± 0.2 µM; kinact [1]: 0.000767 s⁻¹; kinact/KI [1]: 267 M⁻¹ s⁻¹; inactivation rate (kinact) relative to 1 ([1]; 6 versus 1): about half the inactivation rate; Kd [5]: 1.8 ± 0.1 µM; heme ligand type from difference spectra ([5]; ferric nNOS-H4B): type-II ligand; Kd [6]: 1.6 ± 0.3 µM; heme ligand type from difference spectra ([6]; dithionite-reduced nNOS-H4B): still a type-II ligand
